26 compounds from ChEMBL document CHEMBL4706565, “Anti-glioma effects of 2-aminothiophene-3-carboxamide derivatives, ANO1 channel blockers” (Eur J Med Chem, 2020) can be followed below.

The experiment addresses T1, Anoctamin-1 (Homo sapiens) (UniProt Q5XXA6).
T1 sequence (whole entry): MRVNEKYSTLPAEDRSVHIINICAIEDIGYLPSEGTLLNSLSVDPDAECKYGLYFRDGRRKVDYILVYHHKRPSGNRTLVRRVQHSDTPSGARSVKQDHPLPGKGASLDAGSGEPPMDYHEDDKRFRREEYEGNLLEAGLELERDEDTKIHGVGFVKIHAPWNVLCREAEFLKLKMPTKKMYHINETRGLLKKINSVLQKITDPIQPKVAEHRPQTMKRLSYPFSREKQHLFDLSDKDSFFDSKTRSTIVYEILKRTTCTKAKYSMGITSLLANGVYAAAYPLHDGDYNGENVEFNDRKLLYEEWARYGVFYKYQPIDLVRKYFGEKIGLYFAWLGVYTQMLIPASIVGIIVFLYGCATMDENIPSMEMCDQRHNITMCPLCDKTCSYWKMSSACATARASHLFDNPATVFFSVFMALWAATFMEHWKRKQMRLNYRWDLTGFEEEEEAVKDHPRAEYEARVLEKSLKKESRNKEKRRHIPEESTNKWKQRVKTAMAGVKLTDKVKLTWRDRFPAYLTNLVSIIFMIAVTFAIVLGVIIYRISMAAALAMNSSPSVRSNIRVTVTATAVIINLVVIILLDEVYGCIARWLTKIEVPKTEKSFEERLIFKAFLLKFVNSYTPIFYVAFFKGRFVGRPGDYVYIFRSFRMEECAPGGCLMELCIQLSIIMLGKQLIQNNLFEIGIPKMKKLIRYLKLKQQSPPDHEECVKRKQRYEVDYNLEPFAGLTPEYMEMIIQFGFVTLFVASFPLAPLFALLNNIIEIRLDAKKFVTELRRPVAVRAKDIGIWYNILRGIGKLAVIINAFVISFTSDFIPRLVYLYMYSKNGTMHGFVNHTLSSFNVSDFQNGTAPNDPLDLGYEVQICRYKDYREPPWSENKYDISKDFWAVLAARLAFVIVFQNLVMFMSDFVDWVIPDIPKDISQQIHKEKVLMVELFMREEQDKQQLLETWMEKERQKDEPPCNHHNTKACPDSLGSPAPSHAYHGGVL
Kind of experiment: Inhibition of human ANO1 channel expressed in HEK293 cells at 10 uM incubated for 10 mins by FLIPR assay relative to control. In kind it is cell-based. In outline: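 HEK293 cells expressing human ANO1, 50,000 cells/well, plated overnight. Loaded with FLIPR Red membrane-potential dye in HEPES-buffered saline (pH 7.4) for 40-60 min at room temperature. Compound added for 10 min at room temperature, final DMSO 0.5%.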
In the case of `NC(=O)c1c(NC(=O)c2ccccc2)sc2c1CCC2`, the inhibition (commonly the share of the control response that was lost under treatment) is < 10%.

Turning to `NC(=O)c1c(N)sc2c1CCCCC2`, the inhibition was < 10%.

On to `NC(=O)c1c(NC(=S)NC(=O)c2cccc(Cl)c2)sc2c1CCC2`, for which the inhibition is < 10%.

As to `NC(=O)c1c(NC(=S)NC(=O)c2ccc3c(c2)OCCO3)sc2c1CCC2`, the inhibition came out at 12.3%.

For the compound `NC(=O)c1c(N)sc2c1CCC2`, the inhibition worked out at 15.4%.

Take `Cc1ncsc1C(=O)NC(=S)Nc1sc2c(c1C(N)=O)CCC2`: the inhibition is < 10%.

In the case of `NC(=O)c1c(NC(=S)NC(=O)c2ccco2)sc2c1CCCCC2`, the inhibition came out at 21.8%.

Turning to `NC(=O)c1c(NC(=O)c2ccccc2)sc2c1CCCCC2`, the inhibition was determined as 12.1%.

For `NC(=O)c1c(NC(=O)c2ccco2)sc2c1CCCCC2`, the inhibition is < 10%.

`NC(=O)c1c(NC(=O)c2ccco2)sc2c1CCC2` had an inhibition of 51.5%.

For `NC(=O)c1ccsc1N`, the inhibition was < 10%.

`CC(C)(C)C1CCc2c(sc(NC(=S)NC(=O)c3ccco3)c2C(N)=O)C1` (stereo unspecified) displayed an inhibition of 13.8%.

For the compound `NC(=O)c1ccsc1NC(=O)c1ccco1`, the inhibition stood at 39.5%.

On to `COc1cc(C(=O)NC(=S)Nc2sc3c(c2C(N)=O)CCC3)cc(OC)c1OC`, for which the inhibition is < 10%.

With `NC(=O)c1c(NC(=S)NC(=O)c2ccco2)sc2c1CCC2`, the inhibition was < 10%.

Turning to `CC(C)(C)C(=O)Nc1sc2c(c1C(N)=O)CCC2`, the inhibition is 12.5%.

Turning to `NC(=O)c1c(NC(=S)NC(=O)c2ccccc2)sc2c1CCCCC2`, the inhibition amounted to 21.1%.

Compound `CC(C)(C)C1CCc2c(sc(NC(=O)c3ccccc3)c2C(N)=O)C1` (stereo unspecified) yielded an inhibition of 22%.

`NC(=O)c1c(NC(=S)NC(=O)c2cccc(C(F)(F)F)c2)sc2c1CCC2`: the inhibition amounted to 26.7%.

For `COc1ccc(C(=O)NC(=S)Nc2sc3c(c2C(N)=O)CCC3)cc1OC`, the inhibition is < 10%.

Consider `NC(=O)c1ccsc1NC(=O)c1ccccc1`, for which the inhibition was < 10%.

For `CC(C)(C)C1CCc2c(sc(NC(=O)c3ccco3)c2C(N)=O)C1` (stereo unspecified), the inhibition was < 10%.

As for `NC(=O)c1c(NC(=S)NC(=O)c2ccc3c(c2)OCO3)sc2c1CCC2`, the inhibition was 16.3%.

As to `CC(C)(C)C(=O)Nc1sccc1C(N)=O`, the inhibition was < 10%.

Compound `COc1cc(OC)cc(C(=O)NC(=S)Nc2sc3c(c2C(N)=O)CCC3)c1` gave an inhibition of 46.1%.

Take `NC(=O)c1c(NC(=S)NC(=O)c2ccc(C(F)(F)F)cc2)sc2c1CCC2`: the inhibition was < 10%.
